From ChEMBL document CHEMBL1137547, “Synthesis and antifungal activities of novel 2-aminotetralin derivatives” (2007)
In brackets after ≈: the same amount, converted by molar mass.

Key:
Format in all cases: functional
Fonsecaea compacta = assay: Antifungal activity against Fonsecaea compacta
How it was run: (§1)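 NCCLS broth serial dilution in RPMI 1640 buffered with 0.165 M MOPS. Compounds were dissolved in DMSO and serially diluted in medium. Strains came from ATCC or clinical isolates. The growth MIC for filamentous fungi was read at 7 d, taken as the lowest concentration giving ≥80% turbidity inhibition versus the growth control.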

Trichophyton rubrum = assay: Antifungal activity against Trichophyton rubrum
How it was run: (§2)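 Dermatophytes were tested by NCCLS serial dilution in RPMI 1640 with 0.165 M MOPS and incubated at 28 °C. Compounds were dissolved in DMSO and diluted in medium. Strains came from ATCC or clinical isolates. The MIC was read at 7 d as the lowest concentration reducing turbidity by ≥80% relative to the drug-free control.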

Aspergillus fumigatus = assay: Antifungal activity against Aspergillus fumigatus; how it was run: as §1
Cryptococcus neoformans = assay: Antifungal activity against Cryptococcus neoformans after 72 hrs
How it was run: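 Cryptococcus neoformans was tested by NCCLS serial dilution in MOPS-buffered (0.165 M) RPMI 1640 at 35 °C. Compounds were dissolved in DMSO and diluted in medium. The MIC was read at 72 h as the lowest concentration giving turbidity inhibition of ≥80% relative to the growth control.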

Candida albicans = assay: Antifungal activity against Candida albicans after 24 hrs
How it was run: (§3)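 Candida yeasts were tested by NCCLS microdilution in RPMI 1640 buffered with 0.165 M MOPS and incubated at 35 °C. Compounds were dissolved in DMSO and serially diluted in medium. Isolates came from ATCC or the clinic. The MIC was read at 24 h as the lowest concentration achieving ≥80% growth inhibition versus the control.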

Microsporum = assay: Antifungal activity against Microsporum gypseum; how it was run: as §2
Candida parapsilosis = assay: Antifungal activity against Candida parapsilosis after 24 hrs; details: Lodderomyces parapsilosis; how it was run: as §3

Structure (SMILES)	MIC (Fonsecaea compacta) [µM]	MIC (Trichophyton rubrum) [µM]	MIC (Aspergillus fumigatus) [µM]	MIC (Cryptococcus neoformans) [µM]	MIC (Candida albicans) [µM]	MIC (Microsporum) [µM]	MIC (Candida parapsilosis) [µM]
CCCCNC1CCc2cccc(O)c2C1 (stereo unspecified)	> 64	> 64	> 64	> 64	> 64	64 (≈ 14 µg/mL)	> 64
NC1CCc2c(O)cccc2C1 (stereo unspecified)	32 (≈ 5.22 µg/mL)	> 64	> 64	> 64	> 64	> 64	> 64
NC1CCc2cc(O)ccc2C1 (stereo unspecified)	32 (≈ 5.22 µg/mL)	> 64	> 64	> 64	> 64	> 64	> 64
NC1CCc2ccc(O)cc2C1 (stereo unspecified)	32 (≈ 5.22 µg/mL)	> 64	> 64	> 64	> 64	> 64	> 64
CCCCCCCCNC1CCc2cccc(O)c2C1 (stereo unspecified)	4 (≈ 1.1 µg/mL)	8 (≈ 2.2 µg/mL)	–	8 (≈ 2.2 µg/mL)	2 (≈ 0.551 µg/mL)	4 (≈ 1.1 µg/mL)	8 (≈ 2.2 µg/mL)
COc1ccc2c(c1)CCC(N)C2 (stereo unspecified)	> 64	64 (≈ 11.3 µg/mL)	> 64	> 64	> 64	> 64	> 64
CCCCCCCCCNC1CCc2cccc(O)c2C1 (stereo unspecified)	4 (≈ 1.16 µg/mL)	4 (≈ 1.16 µg/mL)	16 (≈ 4.63 µg/mL)	8 (≈ 2.32 µg/mL)	1 (≈ 0.289 µg/mL)	4 (≈ 1.16 µg/mL)	8 (≈ 2.32 µg/mL)
CCCCCCCCCCNC1CCc2cc(OC)ccc2C1 (stereo unspecified)	8 (≈ 2.54 µg/mL)	1 (≈ 0.318 µg/mL)	> 64	16 (≈ 5.08 µg/mL)	0.25 (≈ 0.0794 µg/mL)	4 (≈ 1.27 µg/mL)	8 (≈ 2.54 µg/mL)
CCCCCCCCCCNC1CCc2ccc(O)cc2C1 (stereo unspecified)	2 (≈ 0.607 µg/mL)	0.25 (≈ 0.0759 µg/mL)	32 (≈ 9.71 µg/mL)	1 (≈ 0.303 µg/mL)	1 (≈ 0.303 µg/mL)	4 (≈ 1.21 µg/mL)	4 (≈ 1.21 µg/mL)
CCCCCCCCCCCCNC1CCc2c(cccc2OC)C1 (stereo unspecified)	8 (≈ 2.76 µg/mL)	0.5 (≈ 0.173 µg/mL)	> 64	8 (≈ 2.76 µg/mL)	8 (≈ 2.76 µg/mL)	16 (≈ 5.53 µg/mL)	16 (≈ 5.53 µg/mL)
NC1CCc2cccc(O)c2C1 (stereo unspecified)	32 (≈ 5.22 µg/mL)	> 64	> 64	> 64	> 64	> 64	> 64
CCCCNC1CCc2c(cccc2OC)C1 (stereo unspecified)	> 64	64 (≈ 14.9 µg/mL)	> 64	> 64	> 64	> 64	> 64
CCCCNC1CCc2ccc(OC)cc2C1 (stereo unspecified)	4 (≈ 0.933 µg/mL)	4 (≈ 0.933 µg/mL)	> 64	> 64	64 (≈ 14.9 µg/mL)	64 (≈ 14.9 µg/mL)	64 (≈ 14.9 µg/mL)
CCCCCCCCCCCCNC1CCc2ccc(OC)cc2C1 (stereo unspecified)	8 (≈ 2.76 µg/mL)	2 (≈ 0.691 µg/mL)	16 (≈ 5.53 µg/mL)	1 (≈ 0.346 µg/mL)	2 (≈ 0.691 µg/mL)	2 (≈ 0.691 µg/mL)	1 (≈ 0.346 µg/mL)
CCCCCCCCCCCCNC1CCc2cccc(OC)c2C1 (stereo unspecified)	8 (≈ 2.76 µg/mL)	4 (≈ 1.38 µg/mL)	32 (≈ 11.1 µg/mL)	16 (≈ 5.53 µg/mL)	4 (≈ 1.38 µg/mL)	64 (≈ 22.1 µg/mL)	16 (≈ 5.53 µg/mL)
CCCCCCCCCCCCNC1CCc2cc(O)ccc2C1 (stereo unspecified)	4 (≈ 1.33 µg/mL)	2 (≈ 0.663 µg/mL)	> 64	2 (≈ 0.663 µg/mL)	1 (≈ 0.332 µg/mL)	8 (≈ 2.65 µg/mL)	8 (≈ 2.65 µg/mL)

Structure (SMILES)	MIC (Fonsecaea compacta) [µM]	MIC (Trichophyton rubrum) [µM]	MIC (Aspergillus fumigatus) [µM]	MIC (Cryptococcus neoformans) [µM]	MIC (Candida albicans) [µM]	MIC (Microsporum) [µM]	MIC (Candida parapsilosis) [µM]
CCCCNC1CCc2c(O)cccc2C1 (stereo unspecified)	64 (≈ 14 µg/mL)	64 (≈ 14 µg/mL)	> 64	> 64	> 64	> 64	> 64
CCCCNC1CCc2cc(O)ccc2C1 (stereo unspecified)	> 64	64 (≈ 14 µg/mL)	> 64	> 64	> 64	> 64	> 64
CCCCCCCCCCCCNC1CCc2cccc(O)c2C1 (stereo unspecified)	8 (≈ 2.65 µg/mL)	4 (≈ 1.33 µg/mL)	32 (≈ 10.6 µg/mL)	32 (≈ 10.6 µg/mL)	16 (≈ 5.3 µg/mL)	> 64	32 (≈ 10.6 µg/mL)
CCCCCCCCCCNC1CCc2cccc(OC)c2C1 (stereo unspecified)	1 (≈ 0.318 µg/mL)	1 (≈ 0.318 µg/mL)	16 (≈ 5.08 µg/mL)	1 (≈ 0.318 µg/mL)	0.25 (≈ 0.0794 µg/mL)	2 (≈ 0.635 µg/mL)	2 (≈ 0.635 µg/mL)
CCCCCCCCCCCCNC1CCc2ccc(O)cc2C1 (stereo unspecified)	32 (≈ 10.6 µg/mL)	1 (≈ 0.332 µg/mL)	> 64	32 (≈ 10.6 µg/mL)	16 (≈ 5.3 µg/mL)	4 (≈ 1.33 µg/mL)	> 64
CCCCCCCCNC1CCc2c(cccc2OC)C1 (stereo unspecified)	4 (≈ 1.16 µg/mL)	8 (≈ 2.32 µg/mL)	16 (≈ 4.63 µg/mL)	16 (≈ 4.63 µg/mL)	8 (≈ 2.32 µg/mL)	> 64	16 (≈ 4.63 µg/mL)
CCCCNC1CCc2cccc(OC)c2C1 (stereo unspecified)	0.25 (≈ 0.0583 µg/mL)	16 (≈ 3.73 µg/mL)	64 (≈ 14.9 µg/mL)	> 64	> 64	32 (≈ 7.47 µg/mL)	> 64
COc1cccc2c1CCC(N)C2 (stereo unspecified)	64 (≈ 11.3 µg/mL)	8 (≈ 1.42 µg/mL)	> 64	> 64	> 64	> 64	> 64
COc1cccc2c1CC(N)CC2 (stereo unspecified)	> 64	64 (≈ 11.3 µg/mL)	> 64	> 64	> 64	> 64	> 64
CCCCCCCCCCCCNC1CCc2cc(OC)ccc2C1 (stereo unspecified)	64 (≈ 22.1 µg/mL)	4 (≈ 1.38 µg/mL)	> 64	4 (≈ 1.38 µg/mL)	4 (≈ 1.38 µg/mL)	> 64	32 (≈ 11.1 µg/mL)
CCCCCCCCCCCCNC1CCc2c(O)cccc2C1 (stereo unspecified)	> 64	32 (≈ 10.6 µg/mL)	> 64	> 64	4 (≈ 1.33 µg/mL)	2 (≈ 0.663 µg/mL)	> 64
CCCCNC1CCc2cc(OC)ccc2C1 (stereo unspecified)	> 64	64 (≈ 14.9 µg/mL)	> 64	64 (≈ 14.9 µg/mL)	64 (≈ 14.9 µg/mL)	> 64	> 64
CCCCNC1CCc2ccc(O)cc2C1 (stereo unspecified)	64 (≈ 14 µg/mL)	> 64	> 64	> 64	> 64	64 (≈ 14 µg/mL)	> 64
CCCCCCCCCNC1CCc2ccc(O)cc2C1 (stereo unspecified)	8 (≈ 2.32 µg/mL)	4 (≈ 1.16 µg/mL)	64 (≈ 18.5 µg/mL)	8 (≈ 2.32 µg/mL)	1 (≈ 0.289 µg/mL)	8 (≈ 2.32 µg/mL)	16 (≈ 4.63 µg/mL)
COc1ccc2c(c1)CC(N)CC2 (stereo unspecified)	> 64	64 (≈ 11.3 µg/mL)	> 64	> 64	> 64	> 64	> 64
